HSF1 inhib: HSF1 inhibition | 0.77% of 300,000 active | NIH3T3-HGL HSE-luciferase, MG132-induced, luminescence 8 h; stronger effect = lower value | activity change, negative = inhibition, % at 7.5 µM (by protocol);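 active = more than half of replicate wells show activity change below -50%, luminescence cut by over half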;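 note: luciferase reports HSF-1 transcriptional activity via heat shock element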
STAT3 act: STAT3 signaling activation; U3A cells, IL-6 STAT3-luciferase reporter, luminescence; 100% = signal with IL-6 EC80 alone; activation (% of control), % at 5.6 µM; 0.91% of 190,000 active;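 active = activation above the screen-wide mean of compound activation plus 3 SD, cut at about 130% in these data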
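Test system: STAT3-luciferase reporter U3A cells; Detection: reporter luminescence signal; Times: 1 h compound pre-exposure, 6 h IL-6 stimulation, 37 °C; Benchmarks: IL-6-only high control; Also added: IL-6 stimulus at 33 ng/mL final.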
AHR act: activates the human aryl hydrocarbon receptor; P35869; AHR-responsive luciferase reporter cells, luminescence; activation, % at 5 µM; 2.5% of 320,000 active; AID 2796; in the data active = activation above about 47%
PolyA inhibitor: blocks polyadenylation in yeast reporter cells | AID 1875 | activity score, % at 12 µM | S. cerevisiae SKY197-pL101 polyadenylation reporter, beta-gal luminescence; efflux-impaired pdr1/pdr3 knockout yeast; score 100 = 6 SD above DMSO | 0.02% of 300,000 active;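 active = lowest replicate activity score at least 50, where 100 means six control SD above control mean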;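 note: yeast exposed to compound for 9 h at 30 °C; higher score means more reporter readthrough which indicates perturbed polyadenylation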
PERK inhibitor: human PERK inhibition, primary cell-based screen; CHO PERK-DD fusion, SEAP luminescence translation reporter; inhibition, % at 5.6 µM; 0.17% of 220,000 active;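 active = inhibition above the mean inhibition of all tested compounds plus 3 SD, set separately per screening campaign, cut at about 2.9% in these data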;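 note: PERK kinase domain activated by AP20187 dimerizer at 100 nM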
Hsp70 activator: Hsp70 transcriptional activation, primary screen; activation, % at 10 µM; 0.04% of 200,000 active; AID 1203; HeLa Hsp70 promoter luciferase reporter, luminescence; scaled: vehicle 0, proteasome-inhibitor control 100%;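 active = activation above the mean across all tested compounds plus 3 SD, cutoff set per campaign, cut at about 5.5% in these data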
Large screens that a line does not name were inactive. This is a sample that favours compounds with a hit; in the whole collection about 3.6% have one here.

COc1ccc(OC)c(Nc2nc(C3CC3)nc3c2nnn3Cc2ccccc2)c1	none
CCOc1ccc(CCNC(=O)CCNC(=O)c2ccc(Br)cc2)cc1OCC	none (no result: STAT3 act, PERK inhibitor, Hsp70 activator)
CC(NO)/C(=N\O)c1cccs1 (stereo unspecified)	HSF1 inhib -51
CCOC(=O)c1c(N/N=C/c2cccnc2)n[nH]c1C	AHR act 52 (no result: STAT3 act, Hsp70 activator)
Nc1c(N2CCCCC2)c(=O)[nH]c(=O)n1-c1ccccc1	none
Clc1cccc(Nc2ncnc3ccc(Br)cc23)c1	none
C/C(CCC1CC(C)OC1=O)=N/Nc1nc(-c2ccccc2)cs1 (stereo unspecified)	AHR act 103
Cc1c(Cc2ccccc2)sc(/N=C/c2c(O)ccc3ccccc23)c1C(N)=O	HSF1 inhib -57.6
COc1ccc(-c2nc3cc(C)ccn3c2NC(=O)c2ccccc2OC)cc1	AHR act 53 (no result: STAT3 act, PERK inhibitor, Hsp70 activator)
CCc1c(C)nc2ccc(Br)cc2c1Cl	none
O=C(Nc1ccc(S(=O)(=O)NCC2CCCO2)cc1)c1ccccc1 (stereo unspecified)	HSF1 inhib -64.6
Cc1ccc(-c2ccc(=O)n(CCC(=O)NCCN3CCCCC3C)n2)cc1 (stereo unspecified)	HSF1 inhib -75
COCc1nnc(NC(=O)c2cc(C(=O)OC)cc([N+](=O)[O-])c2)s1	none
CCCC(C(=O)NC(C)(C)C)N(C(=O)c1snc(C(N)=O)c1N)c1ccc2c(c1)OCCO2 (stereo unspecified)	HSF1 inhib -73.9
CC(=O)Nc1ccc(SCC(=O)c2cc(C)n(Cc3cccs3)c2C)cc1	HSF1 inhib -69
COc1cc(C(=O)CSc2nccn2C)cc(OC)c1OC	AHR act 47 (no result: STAT3 act, PERK inhibitor, Hsp70 activator)
CCOc1ccc(N(CC(=O)NC2CCCC2)C(=O)CCC(=O)Nc2nccs2)cc1	none (no result: STAT3 act, PERK inhibitor, Hsp70 activator)
Cc1ccc(O)c(-n2nc3ccccc3n2)c1	none
CN(CC1COc2ccccc2O1)C(=O)c1cccc(S(=O)(=O)N2CCCC2)c1 (stereo unspecified)	none (no result: HSF1 inhib, STAT3 act, PolyA inhibitor, PERK inhibitor, Hsp70 activator)
Nc1nnc(-c2ccco2)s1	none
CCC(c1nnnn1CC1CCCO1)N(CCCO)Cc1cc2cccc(C)c2[nH]c1=O (stereo unspecified)	none
c1csc(-c2cn3ccc4ccccc4c3n2)c1	STAT3 act 171, AHR act 57
CCN(Cc1ccc(N(C)C)cc1)C(C)C(=O)Nc1ccc(S(=O)(=O)N2CCCC2)cc1 (stereo unspecified)	none (no result: HSF1 inhib, STAT3 act, PolyA inhibitor, PERK inhibitor, Hsp70 activator)
O=C(Nc1ccc(Br)cn1)c1cccc(C(=O)Nc2ccc(Br)cn2)c1	none (no result: STAT3 act, PERK inhibitor, Hsp70 activator)
C#CCNC(=O)C1=C[C@H](C)C[C@H](OCc2ccc(CO)cc2)O1	none (no result: STAT3 act, PERK inhibitor, Hsp70 activator)
Cc1ccc(N2CN=c3s/c(=C\c4ccccn4)c(=O)n3C2)cc1	HSF1 inhib -52, PERK inhibitor 3.1
Cc1cc(=O)oc2cc(NC(=O)c3ccccc3Cl)ccc12	AHR act 63 (no result: STAT3 act, PERK inhibitor, Hsp70 activator)
COCCOC(=O)C(CC(=O)O)NCc1ccco1 (stereo unspecified)	PERK inhibitor 4.0 (no result: STAT3 act, Hsp70 activator)
CCN(CC)c1ccc(-c2nn3c(-c4ccccc4OC)nnc3s2)cc1	STAT3 act 136
Cc1cc(C)c(C#N)c(SCc2nnc(-c3ccccc3)o2)n1	HSF1 inhib -85
C/C(=N\NC(=O)c1ccccc1[N+](=O)[O-])c1ccc(Br)s1	none
Cc1nc(NC(=O)c2cccnc2)ccc1Br	none
COc1ccccc1CN1C(=O)c2ccccc2C1C(=O)NC1CCC(C)CC1 (stereo unspecified)	none
CC(C)N1CCC(=NNC(=O)c2cccs2)CC1	none (no result: STAT3 act, PERK inhibitor, Hsp70 activator)
CN(C(=O)c1ccco1)c1nnc(C23CC4CC(CC(C4)C2)C3)s1	STAT3 act 133
Cc1ccc(-c2csc(NC(=O)CN3CC(C)OC(C)C3)n2)cc1 (stereo unspecified)	none (no result: STAT3 act, PERK inhibitor, Hsp70 activator)
Cc1ccccc1N1CC(C(=O)Nc2ccncc2)CC1=O (stereo unspecified)	none (no result: STAT3 act, PERK inhibitor, Hsp70 activator)
COc1cc(NC(=O)CN2C(=O)COc3ccc(S(=O)(=O)N4CCCC4)cc32)cc(OC)c1	none (no result: STAT3 act, PERK inhibitor, Hsp70 activator)
CC1(C)Cc2c(cnn2-c2cccc(F)c2)C(NC(=O)c2ccc[n+]([O-])c2)C1 (stereo unspecified)	none (no result: STAT3 act, AHR act, PERK inhibitor, Hsp70 activator)
COc1ccc(-c2cc3cc(OC)c(OC)cc3cn2)cc1	AHR act 65 (no result: HSF1 inhib, STAT3 act, PolyA inhibitor, PERK inhibitor, Hsp70 activator)
Cc1cc(N2CCN(C(=O)c3ccco3)CC2)n2ncc(-c3ccccc3)c2n1	none
O=C(CSc1nccc(=O)[nH]1)Nc1ccc2c(c1)OCCO2	none

From PubChem
